Screens deposited in PubChem BioAssay by several laboratories.
The full list was thinned out, with hits kept by preference.
Beta2AR agonist: agonists of human beta-2 adrenergic receptor inducing internalization | P07550 | Am2.2-beta2AR cells, FAP receptor internalization, flow cytometry | response, % (test concentration not listed) | hit rate 0.43% among 340,000 | AID 504454;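 active = response above a set limit, near 3 SD of response in nonfluorescent compounds, cut at about 42% in these data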
UPR CHOP act: apoptotic UPR (CHOP) activation | CHO-CHOP luciferase reporter, luminescence; percent of tunicamycin response over DMSO baseline | activation, % at 10 µM | hit rate 0.34% among 330,000;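 active = at 10 µM dose, activation of 40% or more, normalized to positive control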;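 also: 100% = tunicamycin at 10 µg/mL and 0% = DMSO alone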
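measured by = luciferase luminescence | assay system = CHO-CHOP cells, stable luciferase reporter of PERK-eIF2a-CHOP signalling | amount = 500 reporter cells seeded per well | timing = 6 h compound exposure at 37 °C after overnight seeding | controls = positive tunicamycin 10 µg/mL, negative DMSO alone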
CHOP inhibitor: inhibitors of CHOP induction in ER stress response | CHO-K1 CHOP-promoter luciferase, tunicamycin-induced, 15-18 h | inhibition, % at 10 µM | hit rate 3.8% among 220,000 | AID 2732;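 active = compounds that reduced the stress-induced luciferase reporter signal by more than about 70% of percent inhibition, limit read from the data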;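 also: 0% = tunicamycin plus vehicle and 100% = wells without tunicamycin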
VLA-4 inh: inhibition in a human VLA-4 binding assay | AID 2557 | hit rate 0.2% among 330,000 | P13612 | VLA-4 expressing cells, ligand binding flow cytometry | inhibition, % (about 7 µM as worked out from the volumes in the protocol); in the data active = inhibition above about 50%
Target sequence (P13612 whole entry, looked up): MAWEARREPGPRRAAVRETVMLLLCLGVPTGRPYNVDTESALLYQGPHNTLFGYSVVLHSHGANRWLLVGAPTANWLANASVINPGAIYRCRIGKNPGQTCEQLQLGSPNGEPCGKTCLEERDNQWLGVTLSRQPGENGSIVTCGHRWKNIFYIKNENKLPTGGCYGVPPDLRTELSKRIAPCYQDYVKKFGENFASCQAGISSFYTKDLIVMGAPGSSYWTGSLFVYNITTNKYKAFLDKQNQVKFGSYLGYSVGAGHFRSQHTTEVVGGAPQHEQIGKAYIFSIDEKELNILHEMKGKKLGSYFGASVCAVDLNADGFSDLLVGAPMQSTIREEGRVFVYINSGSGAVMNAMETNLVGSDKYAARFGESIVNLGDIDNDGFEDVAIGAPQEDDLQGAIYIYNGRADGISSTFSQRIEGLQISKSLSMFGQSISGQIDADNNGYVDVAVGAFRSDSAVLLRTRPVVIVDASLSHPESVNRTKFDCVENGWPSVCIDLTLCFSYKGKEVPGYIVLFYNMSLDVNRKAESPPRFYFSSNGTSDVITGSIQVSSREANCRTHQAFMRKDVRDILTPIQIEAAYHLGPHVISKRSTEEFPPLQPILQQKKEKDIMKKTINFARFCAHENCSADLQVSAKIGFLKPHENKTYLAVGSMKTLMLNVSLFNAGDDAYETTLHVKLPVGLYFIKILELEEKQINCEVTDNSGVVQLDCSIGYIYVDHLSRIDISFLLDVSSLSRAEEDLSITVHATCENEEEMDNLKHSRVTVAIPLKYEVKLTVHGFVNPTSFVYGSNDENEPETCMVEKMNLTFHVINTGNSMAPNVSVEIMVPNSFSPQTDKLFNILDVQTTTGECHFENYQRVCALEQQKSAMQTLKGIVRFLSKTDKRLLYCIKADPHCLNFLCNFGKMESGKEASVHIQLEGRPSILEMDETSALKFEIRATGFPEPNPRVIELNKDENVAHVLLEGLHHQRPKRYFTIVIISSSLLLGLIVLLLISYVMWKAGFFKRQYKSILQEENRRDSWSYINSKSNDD
XBP1 UPR activ: activators of adaptive arm of unfolded protein response (XBP1) | CHO-XBP1 luciferase reporter, IRE1-XBP1 UPR activation, luminescence; percent of tunicamycin response, DMSO as zero | activation, % at 20 µM | hit rate 0.33% among 330,000 | AID 463104;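 active = versus positive control, 20 µM dose yields 30% or more activation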;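 also: 100% = tunicamycin at 10 µg/mL and 0% = DMSO only wells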
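incubation = overnight seeding at 37 °C, 6 h compound treatment at 37 °C | assay system = CHO-XBP1 cells stably carrying IRE1-XBP1-driven luciferase reporter | input = 1000 cells per well | detection = luciferase luminescence | dosing = single point, 20 µM final compound, 1% DMSO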
* marks the source's active call; other numbers are inactive results; i = inactive; x = not tested or not shown.

SMILES	Beta2AR agonist	UPR CHOP act	CHOP inhibitor	VLA-4 inh	XBP1 UPR activ
Cc1nn(C)cc1C(=O)Nc1cc(Oc2ccc(Cl)cc2)cc([N+](=O)[O-])c1	-12	-3	82*	3	0
CCOC(=O)c1sc(NC(=O)CSc2n[nH]c(-c3ccncc3)n2)c(C#N)c1C	6	0	85*	-4	-1
O=C(COc1cccc(OC(F)F)c1)Nc1ccc(SC(F)F)cc1	-4	-1	94*	1	6
COc1cc2c(cc1OC)C(c1ccc(-c3ccc(Cl)c(Cl)c3)o1)=NCC2	-3	1	80*	-7	5
O=C(Nc1ccc(F)cc1)c1cnc(-c2ccccc2)nc1-c1ccccc1	-9	1	81*	10	5
CN(Cc1nc(-c2cccs2)no1)CC1(N2CCOCC2)CCCCC1	-5	1	19	3	-3
Cc1[nH]c2ccccc2c1/C=C/c1nc2ccccc2c(=O)[nH]1	3	8	76*	-24	6
CN(CC(=O)Nc1ccccc1Br)C(=O)c1n[nH]c2ccccc12	-2	0	x	x	-2
O=C(Nc1ccccc1C(=O)O)c1cc(S(=O)(=O)NCc2ccccc2)ccc1Cl	-3	0	x	-3	-3
COc1ccc(OC)c(Cc2nnc(CCC(=O)N3CCN(C4CCCC4)CC3)o2)c1	-9	2	x	11	0
CCC1C/C(=C\c2cccnc2)C(=O)/C(=C/c2cccnc2)C1 (centres undefined)	12	x	106*	x	x
Cc1ccccc1C(=O)Oc1ccc(Sc2ccc(O)cc2)cc1	x	4	96*	17	2
COc1ccc(-c2cc(-c3c(O)c(OC)c4occc4c3OC)[nH]n2)cc1OC	9	2	12	7	8
C=C1CC(Cn2cc(Br)c(=O)[nH]c2=O)(c2ccc(-c3ccccc3)cc2)OC1=O (centres undefined)	51*	x	x	x	x
COc1ccc(-c2cc(C(=O)NCc3cccs3)no2)cc1	-10	5	-2	-25	3
O=C(CC1SC(=O)N(Cc2cccc3ccccc23)C1=O)Nc1nccs1 (centres undefined)	7	0	73*	-11	0
Cc1nnc(NC(=O)CSc2nc3ccccc3o2)s1	-11	-2	14	23	-3
COc1ccc(-c2cc(-c3c(O)c(OC)c4occc4c3OC)[nH]n2)cc1	13	3	86*	-3	2
COc1ccc([C@@H]2CC=C(C(=O)O)[C@H](c3ccccc3)N2S(=O)(=O)c2ccc(C)cc2)cc1OC	0	0	x	22	4
Cc1ccc(-c2nc3ccccc3o2)cc1NC(=O)c1ccc2c(c1)OCO2	-1	3	87*	-22	-1
Cc1ccc(C2CC(C(F)F)n3ncc(C(=O)Nc4cnn(Cc5ccccc5C)c4)c3N2)cc1 (centres undefined)	3	3	73*	4	-9
CCCn1c(C(C)Nc2nc(-c3ccc(C)cc3)cs2)nc2cc(Cl)c(Cl)cc21 (centres undefined)	-6	-1	x	-6	-1
COc1ccc(C2CC(O)(c3ccccc3)Oc3cc(OC)cc(OC)c32)cc1 (centres undefined)	1	0	85*	x	2
Cc1ccccc1NC(=O)CSc1nc(N2CCCCC2)nc(N2CCCCC2)n1	-12	0	68	0	0
CSc1nsc(NC(=O)Cc2ccccc2)n1	17	2	2	21	0
SMILES	Beta2AR agonist	UPR CHOP act	CHOP inhibitor	VLA-4 inh	XBP1 UPR activ
Cn1c(=O)c2c(SCc3ccccn3)nc(C3CC3)nc2n(C)c1=O	-6	-2	30	0	7
Cc1cc(C)nc(-n2nc(C)cc2NC(=O)c2cccc(S(=O)(=O)N3CCCCC3)c2)n1	x	x	107*	x	x
O=C(O)CCC(=O)NNc1ncnc2ccccc12	-11	-3	2	50*	2
CCOC(=O)c1cc2c(ccn2C)n1CC(=O)N1CCCC(C)C1 (centres undefined)	9	1	9	5	-1
COc1ccc(Nc2oc(-c3ccc(Cl)cc3)nc2C#N)cc1	-9	3	85*	1	4
COc1cccc(NC(=O)CSc2nc(=O)n(Cc3ccncc3)c3c2CCCC3)c1	14	0	x	-1	1
CC(=O)c1cccc(NS(=O)(=O)c2ccc(N/C=C\C(=O)c3ccc(F)cc3)cc2)c1	-6	9	84*	-29	0
CCCCNC(=O)CSc1nc2ccccc2n1S(=O)(=O)c1ccc(Br)cc1	2	-2	23	6	-3
Cc1nn(C)cc1-c1csc(N)n1	-1	-1	-18	4	0
Brc1ccc(CSc2nccn2-c2ccccc2)cc1	-9	-1	76*	2	4
OCC1(Cc2ccccc2)CCN(Cc2cnc(-c3ccc(Cl)cc3)nc2)CC1	-3	1	73*	3	0
COc1ccc(CC(=O)Nc2sc3c(c2C(N)=O)CCCC3)cc1	-18	2	x	21	4
CCOC(=O)c1csc(NC(=O)CSc2nnnn2-c2ccc(OC)cc2)n1	-1	-1	20	9	-2
COCCNC(=O)C1CC(c2ccccc2C(F)(F)F)=NO1 (centres undefined)	-15	1	x	x	0
c1ccc(CN2CCC(N3CCC(N4CCCCCC4)CC3)CC2)cc1	-8	1	x	5	-5
N#Cc1ccccc1OCC(=O)Nc1cc(S(=O)(=O)N2CCCCC2)ccc1N1CCOCC1	0	x	x	x	x
COc1ccccc1OCCNC(=O)C1CC(=O)N(Cc2ccc(C)cc2)C1 (centres undefined)	8	0	x	7	-3
O=C(C#Cc1ccccc1)c1ccc([N+](=O)[O-])cc1	69*	30	111*	x	-2
O=C(CSc1nc2ccccc2c(=O)n1-c1ccc(F)cc1F)Nc1ccc(N2CCOCC2)cc1	6	-1	-2	-2	-1
CC(C)(C)c1ccc(C(=O)OCC(=O)Nc2sc3c(c2C#N)CCC3)cc1	0	0	90*	-5	-3
CCCN1C(=S)c2ccccc2C1c1ccccc1 (centres undefined)	2	1	x	8	-2
CCC(C)N(C(=O)Cn1cnc2c1c(=O)n(C)c(=O)n2C)C1CCS(=O)(=O)C1 (centres undefined)	-3	3	x	-3	0
CCn1nc(C(=O)N2CCN(Cc3nc4ccccc4s3)CC2)c2ccccc2c1=O	27	5	x	-11	2
CCS(=O)(=O)N1Cc2ccccc2CC1C(=O)OCC(=O)Nc1ccc(SC(F)F)cc1 (centres undefined)	6	0	93*	20	0
COc1ccc(/C=N/NS(=O)(=O)c2ccccc2)cc1OC(=O)c1ccc(C)cc1	4	-1	74*	33	-2
Cn1c(=O)[nH]c(=O)c2c1nc(N1CCN(c3cccc(Cl)c3)CC1)n2CCCc1ccccc1	x	x	45	x	x
